For data set [1], the target named is Glycogen synthase kinase-3 beta (Homo sapiens, UniProt P49841). Description: Inhibition of GSK3-beta.
Data set [2] in a line: Solubility at pH 7.4. Conditions: buffer. The class given is physicochemical.
In data set [3] the test system is Rattus norvegicus. Description: Increase in trabecular bone formation rate in once daily po dosed ovariectomized rat measured after 28 days. The format is functional, organism-based. Conditions: Trabecula. The essentials:
(§1)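 Ovariectomized rats dosed orally once daily for 28 days at four dose levels; vehicle 0.5% methylcellulose/2% Tween-80. Trabecular bone formation rate in the tibia determined at end of in-life phase. Positive control hPTH given sc.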

A short description of data set [4]: AUC (0 to infinity) in ovariectomized rat at 2 mg/kg, iv. The format is ADME, organism-based. Details: time infinity, dose 2 mg/kg, route intravenous. Particulars: female, plasma. In a few lines:
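Single intravenous dose in ovariectomized rats, vehicle DMSO. Plasma drug concentration followed over time; AUC0-∞ taken from the plasma concentration-time curve.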

Data set [5] in a line: Oral bioavailability in ovariectomized rat at 10 mg/kg. The class given is ADME, organism-based. Conditions: female, in vivo. In a few lines: (§2)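 Single oral dose given to ovariectomized rats at 10 mg/kg in 2% MC/0.5% T80 vehicle. Plasma drug concentration was followed over time, and PK parameters were derived from the concentration-time curve.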
Data set [6] in a line: Half life in ovariectomized rat plasma at 2 mg/kg, iv. The class given is ADME, organism-based. Details: dose 2 mg/kg, route intravenous. Conditions: female. In a few lines:
(§3)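 Ovariectomized rats received a single intravenous dose of 2.0 mg/kg in DMSO vehicle. Plasma drug concentration-time curves gave the PK parameters.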

Data set [7] can be described thus: Metabolic stability in rat liver microsomes assessed as half life at 1 uM. The format is ADME, Microsome.
Data set [8] in a line: Plasma clearance in ovariectomized rat at 2 mg/kg, iv. The format is ADME, organism-based. Details: dose 2 mg/kg, route intravenous. Conditions: female. In a few lines:
as §3

Data set [9] is described as follows: Tmax in ovariectomized rat at 10 mg/kg, po. The format is ADME, organism-based. Details: dose 10 mg/kg, route oral. Particulars: female, in vivo. The essentials: as §2
Data set [10] in a line: Cmax in ovariectomized rat at 10 mg/kg, po. Details: dose 10 mg/kg, route oral. Conditions: female, in vivo. The class given is ADME, organism-based. In a few lines: as §2
The nature of data set [11]: Volume of distribution at steady state in ovariectomized rat at 2 mg/kg, iv. The class given is ADME, organism-based. The arrangement: dose 2 mg/kg, route intravenous. Conditions: female, in vivo, read-out: Vdss. The essentials:
as §3

In data set [12] the test system is Rattus norvegicus. Description: Increase in trabecular bone formation rate in ovariectomized rat measured at 0.3 mg/kg, po once daily after 28 days. The format is functional, organism-based. Details: dose 0.3 mg/kg. Conditions: Trabecula. In a few lines:
as §1

Data set [13] is filed under the species Mus musculus. Description: Increase in trabecular bone formation rate in Dkk1 knockout mouse measured after 7 days. The format is functional, organism-based. Conditions: Trabecula.
Data set [14] is filed under the species Mus musculus. Description: Increase in trabecular bone formation rate in wild type mouse measured after 7 days. The format is functional, organism-based. Particulars: Trabecula.
A short description of data set [15]: AUC (0 to infinity) in ovariectomized rat at 10 mg/kg, po. Conditions: female, plasma. Details: time infinity, dose 10 mg/kg, route oral. The class given is ADME, organism-based. In a few lines: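 Single oral dose in ovariectomized rats, vehicle 2% MC/0.5% Tween-80. Plasma drug concentration followed over time; AUC0-∞ taken from the plasma concentration-time curve.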

Data set [16] is described as follows: Membrane permeability by PAMPA. The class given is ADME. Conditions: read-out: permeability. A general note: The PAMPA barrier holds no transporters, so it reflects passive diffusion.
The nature of data set [17]: Half life in ovariectomized rat plasma at 10 mg/kg, po. The class given is ADME, organism-based. The arrangement: dose 10 mg/kg, route oral. Conditions: female. In a few lines:
as §2

Structures are written as SMILES. In brackets after ≈: the same amount, converted by molar mass. Activity calls are given as the source filed them. The rule behind the calls is not given here. A value given as a limit tells only on which side of the number the result lay.

These results are taken from ChEMBL document CHEMBL1156130, “(1-(4-(Naphthalen-2-yl)pyrimidin-2-yl)piperidin-4-yl)methanamine: a wingless beta-catenin agonist that increases bone formation rate” (J Med Chem, 2009).

Broadly, the IC50 is the midpoint of a concentration-inhibition curve. Low values mean inhibition by little substance, high ones a need for much substance. A word on the solubility: it is the dissolved amount per volume that the medium holds. As a reminder, the AUC(0-inf) is total exposure, with the tail of the curve extrapolated. A higher AUC(0-inf) goes with high exposure. As a reminder, the bioavailability is the share of a dose that reaches the circulation, judged against a reference dose that is usually intravenous. Read a high bioavailability as much systemic uptake. As usually defined, the half-life is the time in which the quantity being followed falls by half. Broadly, the clearance is the rate of elimination divided by the concentration. A higher clearance goes with efficient removal. By Tmax is commonly meant the time from dosing to the highest level. The Cmax is the highest concentration seen after dosing.

Chain of Glycogen synthase kinase-3 beta (P49841 whole entry): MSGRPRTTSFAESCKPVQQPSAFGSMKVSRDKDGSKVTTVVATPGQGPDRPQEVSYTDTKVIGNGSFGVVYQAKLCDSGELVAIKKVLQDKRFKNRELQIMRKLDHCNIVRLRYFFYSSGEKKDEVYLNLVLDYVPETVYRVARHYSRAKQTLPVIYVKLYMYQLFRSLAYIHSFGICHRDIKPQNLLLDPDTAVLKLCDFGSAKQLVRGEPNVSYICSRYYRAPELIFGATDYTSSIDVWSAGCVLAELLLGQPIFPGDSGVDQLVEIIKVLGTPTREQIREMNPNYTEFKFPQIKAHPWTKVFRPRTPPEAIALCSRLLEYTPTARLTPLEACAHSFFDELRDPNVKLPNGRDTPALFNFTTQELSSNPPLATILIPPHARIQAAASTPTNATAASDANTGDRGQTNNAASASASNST

Take `Cc1ccc(-c2ccnc(N(C)c3ccc(S(N)(=O)=O)cc3)n2)s1`: in data set [1], the IC50 was 65 µM. The concentration in solution in data set [2] (solubility) was 0.015 mg/mL (≈ 41.6 µM).

In the case of `CC(=O)NCC1CCN(c2nccc(-c3ccc4ccccc4c3)n2)CC1`, the IC50 in data set [1] is over 10 µM. The molecule further showed a solubility in data set [2] of 0.001 mg/mL (≈ 2.77 µM).

In the case of `NCC1CCN(c2nccc(-c3ccc4ccccc4c3)n2)CC1`, the Activity result in data set [3] was “Dose-dependent effect”. The AUC(0-inf) in data set [4] is 1.03 µg·h/mL; in data set [15], 3.99 µg·h/mL. This molecule also gave a bioavailability in data set [5] of 78%. For the same molecule, the half-life in [6] was 8.2 h; in data set [17] it was 5.6 h. The half-life at 1 µM in [7] is over 0.5 h. In data set [8], this molecule gave a clearance of 1.92 L/h/kg. Further, the Tmax in data set [9] was 4.7 h. Besides, the peak level in data set [10] (Cmax) was 0.277 µg/mL. Moreover, in data set [11], the Vd was 22 L/kg. The result in data set [12] and in data set [14] was Active. The result in [13] was inactive. In addition, the IC50 in [1] was over 100 µM. Further, the solubility in [2] was 0.065 mg/mL (≈ 204 µM). Also, the Papp in [16] is 59 nm/s.

`Cc1ccc(-c2ccnc(Nc3ccc(S(N)(=O)=O)cc3)n2)s1` yielded an IC50 in [1] of 0.2 µM. The concentration in solution in data set [2] (solubility) was 0.008 mg/mL (≈ 23.1 µM).

On to `NC1CCN(c2nccc(-c3ccc4ccccc4c3)n2)CC1`, for which the IC50 in data set [1] was over 50 µM. In data set [2], this molecule gave a solubility of over 0.1 mg/mL.

In the case of `NS(=O)(=O)c1ccc(Nc2nccc(-c3ccc4ccccc4c3)n2)cc1`, the IC50 in data set [1] worked out at 0.31 µM. The molecule also gave a solubility in data set [2] of under 0.0001 mg/mL.
